From article PMC5858514 (Theranostics, 2018)

Tests used:
OVCAR3 cells = assay: Apoptosis study, Annexin V-FITC/PI flow cytometry; format: cell-based, human; details: OVCAR3, 24 h
Outline: (§1)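 Annexin V-FITC/PI apoptosis assay. Media: MDA-MB-231 in L-15, OVCAR3 in DMEM, U87MG in MEM; all with 10% FBS, 37 °C, 5% CO2. Cells in 6-well plates got 200 μL of 1 mg/mL test compound for 24 h, then two PBS (pH 7.4) washes. Binding buffer, propidium iodide and Annexin V-FITC were added before flow cytometry. Q2 was early apoptotic and Q4 late apoptotic; Q2+Q4 was taken as […].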

U87MG cells = assay: Apoptosis study, Annexin V-FITC/PI flow cytometry; format: cell-based, human; details: 24 h
Outline: as §1

MDA-MB-231 tumor = assay: In vivo antitumor activity; set-up: species or system mice; details: three i.v. injections every other day, 6 mg/kg PTX equivalent
Outline: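 Female BALB/c nude mice were fed a folate-deficient diet for 6 days, then given MDA-MB-231 cells at the right axillary fossa. Treatment began at tumor volumes of 80–150 mm3, n = 5 per group, with a PBS (pH 7.4) control. Dosing was 6 mg/kg PTX equivalent by tail vein, three injections every other day. Tumor volume was measured every other day. Excised tumors were assayed for CD46 protein.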

[1] = Toxicity in the therapy study: body weight and histopathology; format: in vivo, mice
Outline: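 Female nude mice bearing MDA-MB-231 tumors, n = 5 per group with a PBS (pH 7.4) control. They received 6 mg/kg PTX equivalent i.v. by tail vein, three doses every other day. Body weight was recorded every other day. Liver and kidneys were excised for pathology.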

[2] = test system: MDA-MB-231, OVCAR3, and U87MG cell lines; assay: Cell viability MTT assay, three tumor cell lines stated together; format: cell-based, human; details: maximum / at the highest dose
Outline: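 MTT viability assay. Cells at 5 × 10^3 per well, kept at 37 °C, 5% CO2 with 10% FBS: MDA-MB-231 in L-15, OVCAR3 and 293T in DMEM, U87MG in MEM. Test compound from 3 pM to 1.6 nM for 24 h, six replicates. MTT (5 mg/mL stock) added for 4 h, medium replaced with DMSO, absorbance read at 490 nm.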

MDA-MB-231 cells = assay: Apoptosis study, Annexin V-FITC/PI flow cytometry; format: cell-based, human; details: MDA-MB-231, 24 h
Outline: as §1

CC(=O)O[C@H]1C(=O)[C@@]2(C)[C@H]([C@H](OC(=O)c3ccccc3)[C@]3(O)C[C@H](OC(=O)[C@H](O)[C@@H](NC(=O)c4ccccc4)c4ccccc4)C(C)=C1C3(C)C)[C@]1(OC(C)=O)CO[C@@H]1C[C@@H]2O [PTX, paclitaxel]
cells undergoing early apoptosis (Q2) (OVCAR3 cells): 21.8%
late apoptotic cells (Q4) (OVCAR3 cells): 2.5%
cells undergoing early apoptosis (Q2) (U87MG cells): 29.8%
late apoptotic cells (Q4) (U87MG cells): 3.1%
tumor volume inhibition (MDA-MB-231 tumor): 41.04%
histopathological examination (H&E) of liver and kidneys / major organs ([1]; after treatment, compared with control group): no distinct pathologic changes
body weight loss ([1]; day 21 post initial treatment, 6 mg/kg i.v. x3): 0.65 ± 0.02 g
change in body weight ([1]; over the study period, 6 mg/kg PTX equivalent i.v. x3): significant decrease
cell inhibition ratio [2]: 63%
cells undergoing early apoptosis (Q2) (MDA-MB-231 cells): 33.8%
late apoptotic cells (Q4) (MDA-MB-231 cells): 1.3%
